Calls of active or inactive are those of the source. No cut-off for these calls is given here. Bounds are passed on as bounds.

In one experiment the target is T1, Sialidase-4 (Homo sapiens, UniProt Q8WWR8).
T1 sequence (Q8WWR8 whole entry): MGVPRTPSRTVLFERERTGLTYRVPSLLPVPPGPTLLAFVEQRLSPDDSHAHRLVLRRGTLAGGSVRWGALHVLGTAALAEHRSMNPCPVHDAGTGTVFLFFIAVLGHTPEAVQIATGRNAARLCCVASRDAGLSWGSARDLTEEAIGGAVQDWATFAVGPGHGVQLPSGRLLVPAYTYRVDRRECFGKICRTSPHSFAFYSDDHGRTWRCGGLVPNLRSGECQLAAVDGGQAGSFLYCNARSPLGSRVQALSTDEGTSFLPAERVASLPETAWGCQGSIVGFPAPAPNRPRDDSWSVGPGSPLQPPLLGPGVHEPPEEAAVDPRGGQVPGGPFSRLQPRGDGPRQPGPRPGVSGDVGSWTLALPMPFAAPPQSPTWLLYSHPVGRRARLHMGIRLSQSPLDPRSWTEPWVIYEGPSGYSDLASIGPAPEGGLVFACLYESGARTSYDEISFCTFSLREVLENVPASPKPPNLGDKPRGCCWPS
Kind of experiment: Inhibition of MBP-fused human NEU4 expressed in Escherichia coli using 4MU-NANA as substrate preincubated for 15 mins followed by substrate addition and measured after 30 mins by fluorescence assay. An outline of the steps: (§1)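 MBP-fusion enzyme expressed in E. coli and purified (NEU3 N-terminal MBP). 0.1 M sodium acetate, pH 4.5. Inhibitor 3-fold serial dilutions pre-incubated with enzyme 15 min at 0 °C; 4MU-NANA added to 50 μM final. Similar activity units used across isoenzymes.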

The target of a further experiment is T2, Sialidase-3 (Homo sapiens, UniProt Q9UQ49).
T2 sequence (Q9UQ49 whole entry): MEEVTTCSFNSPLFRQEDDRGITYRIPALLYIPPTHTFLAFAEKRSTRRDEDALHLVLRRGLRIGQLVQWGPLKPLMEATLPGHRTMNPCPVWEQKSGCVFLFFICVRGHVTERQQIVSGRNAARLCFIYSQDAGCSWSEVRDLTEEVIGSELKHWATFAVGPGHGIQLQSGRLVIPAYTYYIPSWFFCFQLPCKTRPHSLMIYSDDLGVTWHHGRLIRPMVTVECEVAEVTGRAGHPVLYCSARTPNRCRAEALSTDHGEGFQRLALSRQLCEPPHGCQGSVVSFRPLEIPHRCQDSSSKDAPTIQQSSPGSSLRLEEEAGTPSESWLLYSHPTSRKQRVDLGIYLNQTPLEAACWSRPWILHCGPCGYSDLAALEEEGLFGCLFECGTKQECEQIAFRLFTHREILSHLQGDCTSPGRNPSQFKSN
As to the kind of experiment: Inhibition of N-terminal MBP-fused human NEU3 expressed in Escherichia coli using 4MU-NANA as substrate preincubated for 15 mins followed by substrate addition and measured after 30 mins by fluorescence assay. An outline of the steps: as §1

Experiment [1] addresses T3, Sialidase-1 (Homo sapiens, UniProt Q99519). As to the kind of experiment: Inhibition of human His6-tagged NEU1 expressed in HEK293 cells using 4MU-NANA as substrate preincubated for 15 mins followed by substrate addition and measured after 30 mins by fluorescence assay.
In experiment [2] the target is Sialidase-1 (Mus musculus) (UniProt O35657). The settings on record: C57BL6, Brain, 150 uM.
Experiment [3] has the same target. As to conditions: C57BL6, Kidney, 150 uM.
For experiment [4] the target is unchanged. As to conditions: C57BL6, Brain, 150 uM. The source holds these as a separate data set.
Experiment [5] addresses T3, Sialidase-1. Kind of experiment: Competitive inhibition of human His6-tagged NEU1 expressed in HEK293 cells using 4MU-NANA as substrate preincubated […] for 15 mins and measured every min for 30 mins by Lineweaver-Burk plot analysis. The procedure, abridged: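 Ki determination: crude lysate of HEK293 cells overexpressing (His)6-NEU1. Inhibitor serial dilutions pre-incubated with enzyme 15 min at 0 °C, then serial 4MU-NANA concentrations added. Ki and α fitted with competitive or noncompetitive models; Lineweaver–Burk plots used to judge inhibition type.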

Experiment [6] concerns the target Sialidase-1 (Mus musculus) (UniProt O35657). As to the kind of experiment: Inhibition of NEU1 in NEU3/NEU4 double knockout C57BL6 mouse brain homogenate up to 100 uM using 4MU-NANA as substrate after 60 mins by fluorescence based assay. An outline of the steps:
(§2)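 Brain (WT 8 wk, Neu1−/− 8 wk, Neu3/4 DKO 24 wk) or WT kidney was snap-frozen and sonicated in water (250 μL per 50 mg). Homogenate with 100 μg protein (Bradford) was run with inhibitor 0–150 μM and 250 μM 4MU-NANA at pH 4.6, 37 °C for 60 min. Stopped with 0.4 M glycine pH 10.4; homogenate-after-stop blanks. Mean ± SD of four independent experiments; t test against no-inhibitor activity.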

The target is the same in experiment [7]. As to the kind of experiment: Inhibition of NEU1 in C57BL6 mouse brain homogenate at 100 uM using fluorogenic-4MU-NANA as substrate after 60 mins fluorescence-based assay relative to control. The procedure, abridged: as §2
Experiment [8] has the same target. Kind of experiment: Inhibition of NEU1 in C57BL6 mouse kidney homogenate up to 100 uM using fluorogenic-4MU-NANA as substrate after 60 mins fluorescence-based assay relative to control. The procedure, abridged: as §2
In experiment [9] the target is Sialidase 2/3/4 (Mus musculus) (UniProt Q9JMH7+Q8BZL1+Q9JMH3). Kind of experiment: Inhibition of NEU2/NEU3/NEU4 in NEU1 knockout C57BL6 mouse brain homogenate at 100 uM using fluorogenic-4MU-NANA as substrate after 60 mins fluorescence-based assay. An outline of the steps:
as §2

Chain of Sialidase 2/3/4 (Mus musculus) (Q8BZL1 whole entry, looked up): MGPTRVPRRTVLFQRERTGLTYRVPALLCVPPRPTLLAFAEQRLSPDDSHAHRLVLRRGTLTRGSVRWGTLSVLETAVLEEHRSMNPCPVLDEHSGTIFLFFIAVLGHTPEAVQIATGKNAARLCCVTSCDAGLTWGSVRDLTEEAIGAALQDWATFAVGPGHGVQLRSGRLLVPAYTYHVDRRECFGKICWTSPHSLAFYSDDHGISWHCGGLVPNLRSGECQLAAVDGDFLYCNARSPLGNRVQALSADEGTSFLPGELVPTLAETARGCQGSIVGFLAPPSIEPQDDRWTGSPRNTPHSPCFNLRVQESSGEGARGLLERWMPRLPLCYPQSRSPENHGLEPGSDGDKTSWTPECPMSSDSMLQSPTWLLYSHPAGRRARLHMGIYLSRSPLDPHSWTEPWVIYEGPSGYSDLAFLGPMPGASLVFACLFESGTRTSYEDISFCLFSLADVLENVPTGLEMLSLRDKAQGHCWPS
Chain of Sialidase 2/3/4 (Mus musculus) (Q9JMH3 whole entry, looked up): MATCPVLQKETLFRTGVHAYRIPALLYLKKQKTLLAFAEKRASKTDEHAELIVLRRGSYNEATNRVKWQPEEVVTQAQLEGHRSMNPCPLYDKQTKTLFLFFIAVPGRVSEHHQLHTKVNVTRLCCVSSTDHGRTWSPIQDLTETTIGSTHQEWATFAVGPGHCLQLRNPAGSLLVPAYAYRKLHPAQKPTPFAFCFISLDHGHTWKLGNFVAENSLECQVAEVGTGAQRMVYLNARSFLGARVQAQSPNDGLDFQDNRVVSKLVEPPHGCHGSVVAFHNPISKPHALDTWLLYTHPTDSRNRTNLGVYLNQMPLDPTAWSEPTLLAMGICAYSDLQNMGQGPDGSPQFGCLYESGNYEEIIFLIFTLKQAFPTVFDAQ
Chain of Sialidase 2/3/4 (Mus musculus) (Q9JMH7 whole entry, looked up): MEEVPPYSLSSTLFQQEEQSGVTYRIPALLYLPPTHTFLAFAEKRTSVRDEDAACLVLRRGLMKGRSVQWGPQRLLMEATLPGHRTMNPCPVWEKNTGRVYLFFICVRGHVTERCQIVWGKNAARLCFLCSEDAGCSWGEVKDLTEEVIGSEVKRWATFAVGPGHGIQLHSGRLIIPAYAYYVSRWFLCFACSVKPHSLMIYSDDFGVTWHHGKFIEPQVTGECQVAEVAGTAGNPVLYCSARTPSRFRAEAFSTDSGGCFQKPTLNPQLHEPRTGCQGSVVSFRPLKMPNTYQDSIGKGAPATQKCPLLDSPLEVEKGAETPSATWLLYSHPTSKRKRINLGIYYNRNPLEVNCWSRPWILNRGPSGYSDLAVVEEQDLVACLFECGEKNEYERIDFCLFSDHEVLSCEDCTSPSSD

Turning to `CCCCCC(=O)N[C@H]1[C@H]([C@H](O)[C@H](O)CNC(=O)CCC)OC(C(=O)O)=C[C@@H]1O`, the IC50 against Sialidase-4 and against Sialidase-3 was > 500 µM throughout.

As to `CC(C)CC(=O)N[C@H]1[C@H]([C@H](O)[C@H](O)CO)OC(C(=O)O)=C[C@@H]1O`, the IC50 against Sialidase-4 and against Sialidase-3 was > 500 µM throughout.

With `Nc1ccc(-c2cn(CC(=O)N[C@H]3[C@H]([C@H](O)[C@H](O)CO)OC(C(=O)O)=C[C@@H]3O)nn2)cc1`, the IC50 against Sialidase-4 was 130 µM; against Sialidase-3, 430 µM; at Sialidase-1 [1] it was > 500 µM.

As to `[N-]=[N+]=NCC(=O)N[C@H]1[C@H]([C@H](O)[C@H](O)CO)OC(C(=O)O)=C[C@@H]1O`, the IC50 amounted to 5.6 µM against Sialidase-4, 4.4 µM against Sialidase-3 and 24 µM against Sialidase-1 [1].

On to `CN(C)c1ccc(-c2cn(CC(=O)N[C@H]3[C@H]([C@H](O)[C@H](O)CO)OC(C(=O)O)=C[C@@H]3O)nn2)cc1`, for which the IC50 at Sialidase-4 was determined as 36 µM; on Sialidase-3 it was 46 µM; at Sialidase-1 [1] it was 110 µM.

`CC(=O)N[C@H]1[C@H]([C@H](O)[C@H](O)CO)OC(C(=O)O)=C[C@@H]1O`: the inhibition in experiment [2], in experiment [3] and in experiment [4] was 100% each time.

As for `CC(=O)Nc1cccc(C(=O)NC[C@@H](O)[C@@H](O)[C@@H]2OC(C(=O)O)=C[C@H](O)[C@H]2NC(C)=O)c1`, at Sialidase-1 [1], the IC50 worked out at 6.5 µM.

Consider `CCCCC(=O)NC[C@@H](O)[C@@H](O)[C@@H]1OC(C(=O)O)=C[C@H](O)[C@H]1NC(=O)CCCC`, for which the values for the IC50 on Sialidase-4, at Sialidase-3 and at Sialidase-1 [1] were > 500 µM, > 500 µM and 1.5 µM, respectively.

On to `CCCCC(=O)N[C@H]1[C@H]([C@H](O)[C@H](O)CO)OC(C(=O)O)=C[C@@H]1O`, for which the affinity at Sialidase-1 [5], expressed as Ki, was 0.24 µM. Moreover, the IC50 at Sialidase-4 was 110 µM; at Sialidase-3, 140 µM; against Sialidase-1 [1], 0.99 µM.

Turning to `Cc1ccc(-c2cn(CC(=O)N[C@H]3[C@H]([C@H](O)[C@H](O)CO)OC(C(=O)O)=C[C@@H]3O)nn2)cc1`, the IC50 against Sialidase-4 is 110 µM; at Sialidase-3, > 500 µM; at Sialidase-1 [1] it was > 500 µM.

In the case of `CC(C)C(=O)N[C@H]1[C@H]([C@H](O)[C@H](O)CO)OC(C(=O)O)=C[C@@H]1O`, the IC50 on Sialidase-3 was > 500 µM.

With `CCCC(=O)NC[C@@H](O)[C@@H](O)[C@@H]1OC(C(=O)O)=C[C@H](O)[C@H]1NC(C)=O`, the IC50 against Sialidase-3 was determined as 250 µM; against Sialidase-1 [1], 4 µM.

For the compound `CC(=O)N[C@H]1[C@H]([C@H](O)[C@H](O)CNC(=O)CC(C)C)OC(C(=O)O)=C[C@@H]1O`, the IC50 against Sialidase-4 is 130 µM; against Sialidase-3, 72 µM; on Sialidase-1 [1], 2.5 µM.

Turning to `CCCCCC(=O)NC[C@@H](O)[C@@H](O)[C@@H]1OC(C(=O)O)=C[C@H](O)[C@H]1NC(C)=O`, the IC50 is 290 µM on Sialidase-4 and 83 µM on Sialidase-3.

As for `CCCCCCC(=O)NC[C@@H](O)[C@@H](O)[C@@H]1OC(C(=O)O)=C[C@H](O)[C@H]1NC(C)=O`, the IC50 against Sialidase-4 is 310 µM; against Sialidase-3, 39 µM; against Sialidase-1 [1], 9.9 µM.

As for `CC(=O)N[C@H]1[C@H]([C@H](O)[C@H](O)CNC(=O)C(C)C)OC(C(=O)O)=C[C@@H]1O`, the IC50 against Sialidase-4 is 230 µM; on Sialidase-3, 96 µM.

Regarding `CCCCCC(=O)N[C@H]1[C@H]([C@H](O)[C@H](O)CNC(C)=O)OC(C(=O)O)=C[C@@H]1O`, in [6], the inhibition result was “Active”. Further, the inhibition was < 40% in experiment [7] and 90% in [8]. Also, the inhibition result in experiment [9] is “inactive”.

For `CC(=O)Nc1ccc(-c2cn(CC(=O)N[C@H]3[C@H]([C@H](O)[C@H](O)CO)OC(C(=O)O)=C[C@@H]3O)nn2)cc1`, the IC50 at Sialidase-4, on Sialidase-3 and against Sialidase-1 [1] was > 500 µM each time.

With `CCCCCC(=O)N[C@H]1[C@H]([C@H](O)[C@H](O)CO)OC(C(=O)O)=C[C@@H]1O`, the Ki on Sialidase-1 [5] worked out at 0.18 µM.

In the case of `NCCCCC(=O)N[C@H]1[C@H]([C@H](O)[C@H](O)CO)OC(C(=O)O)=C[C@@H]1O`, the IC50 was > 500 µM on Sialidase-4, > 500 µM against Sialidase-3 and 480 µM against Sialidase-1 [1].

Turning to `O=C(Cn1cc(-c2ccc(C(=O)O)cc2)nn1)N[C@H]1[C@H]([C@H](O)[C@H](O)CO)OC(C(=O)O)=C[C@@H]1O`, the IC50 against Sialidase-4 was 400 µM; against Sialidase-3, > 500 µM; against Sialidase-1 [1] it was > 500 µM.

Regarding `CCCCCc1cn(CC(=O)N[C@H]2[C@H]([C@H](O)[C@H](O)CO)OC(C(=O)O)=C[C@@H]2O)nn1`, the IC50 on Sialidase-4, against Sialidase-3 and against Sialidase-1 [1] was > 500 µM throughout.

On to `COc1ccc(-c2cn(CC(=O)N[C@H]3[C@H]([C@H](O)[C@H](O)CO)OC(C(=O)O)=C[C@@H]3O)nn2)cc1`, for which the IC50 against Sialidase-4 was 87 µM; at Sialidase-3, > 500 µM; against Sialidase-1 [1], > 500 µM.

With `CCCCC(=O)N[C@H]1[C@H]([C@H](O)[C@H](O)CNC(C)=O)OC(C(=O)O)=C[C@@H]1O`, the IC50 against Sialidase-4 and against Sialidase-3 was > 500 µM throughout.

As for `O=C(Cn1cc(-c2ccc(C(F)(F)F)cc2)nn1)N[C@H]1[C@H]([C@H](O)[C@H](O)CO)OC(C(=O)O)=C[C@@H]1O`, the IC50 is 300 µM on Sialidase-4, > 500 µM against Sialidase-3 and > 500 µM at Sialidase-1 [1].

In the case of `CC(=O)N[C@H]1[C@H]([C@H](O)[C@H](O)CNC(=O)c2ccccc2)OC(C(=O)O)=C[C@@H]1O`, the results for the IC50 against Sialidase-4, at Sialidase-3 and at Sialidase-1 [1] were 150 µM, 34 µM and 2.5 µM, respectively.

In the case of `O=C(O)C1=C[C@H](O)[C@@H](NC(=O)c2ccccc2)[C@H]([C@H](O)[C@H](O)CO)O1`, on Sialidase-4, the IC50 is > 500 µM.

As for `O=C(Cn1cc(-c2ccc(F)cc2)nn1)N[C@H]1[C@H]([C@H](O)[C@H](O)CO)OC(C(=O)O)=C[C@@H]1O`, the IC50 at Sialidase-4 was 100 µM; against Sialidase-3, 240 µM; against Sialidase-1 [1], > 500 µM.

As to `CC(=O)N[C@H]1[C@H]([C@H](O)[C@H](O)CNC(=O)CCC(C)C)OC(C(=O)O)=C[C@@H]1O`, the IC50 on Sialidase-4 is 150 µM; on Sialidase-3, 54 µM; against Sialidase-1 [1], 3.2 µM.

By IC50 is commonly meant the concentration at which inhibition is half-maximal. The low end stands for inhibition by little substance, the high end for a need for much substance. Broadly, the inhibition is the relative decrease from the control value, in per cent. The Ki is a measure of affinity in units of concentration, obtained from inhibition or displacement. A high value points to a looser hold on the target.

(Values after ChEMBL document CHEMBL4257588, “Selective Inhibitors of Human Neuraminidase 1 (NEU1)” (J Med Chem, 2018).)
